# From ChEMBL document CHEMBL1145371, “Synthesis and preliminary evaluation of mono-[123I]iodohypericin monocarboxylic acid as a necrosis avid imaging agent” (Bioorg Med Chem Lett, 2007)
# Values joined by “and” are separate entries in the source; they are usually repeats but may differ in a detail not shown here. Equal values may be shown once.
# Assays:
# Kidney [1] = assay: Biodistribution in kidney of NMRI mouse at 185 KBq, iv after 30 mins; assay type: ADME, organism-based; details: in vivo, 0.5 h
# [2] = Biodistribution in intestine + faeces of NMRI mouse at 185 KBq, iv after 24 hrs; assay type: ADME, organism-based; details: in vivo
# Kidney [3] = assay: Biodistribution in kidney of NMRI mouse at 185 KBq, iv after 4 hrs; assay type: ADME, organism-based; details: in vivo
# [4] = Biodistribution in intestine + faeces of NMRI mouse at 185 KBq, iv after 30 mins; assay type: ADME, organism-based; details: in vivo, 0.5 h
# [5] = Biodistribution in carcass of NMRI mouse at 185 KBq, iv after 4 hrs; assay type: ADME, organism-based; details: in vivo
# Kidney [6] = assay: Biodistribution in kidney of NMRI mouse at 185 KBq, iv after 24 hrs; assay type: ADME, organism-based; details: in vivo
# [7] = Biodistribution in spleen + pancreas of NMRI mouse at 185 KBq, iv after 30 mins; assay type: ADME, organism-based; details: in vivo, 0.5 h
# Urinary bladder [8] = assay: Biodistribution in bladder of NMRI mouse at 185 KBq, iv after 4 hrs; assay type: ADME, organism-based; details: in vivo
# [9] = Biodistribution in carcass of NMRI mouse at 185 KBq, iv after 24 hrs; assay type: ADME, organism-based; details: in vivo
# Lung = assay: Biodistribution in lung of NMRI mouse at 185 KBq, iv after 24 hrs; assay type: ADME, organism-based; details: in vivo
# [10] = Biodistribution in spleen + pancreas of NMRI mouse at 185 KBq, iv after 24 hrs; assay type: ADME, organism-based; details: in vivo
# Blood [11] = assay: Biodistribution in blood of NMRI mouse at 185 KBq, iv after 24 hrs; assay type: ADME, organism-based; details: in vivo
# Blood [12] = assay: Biodistribution in blood of NMRI mouse at 185 KBq, iv after 30 mins; assay type: ADME, organism-based; details: in vivo, 0.5 h
# Liver [13] = assay: Biodistribution in liver of NMRI mouse at 185 KBq, iv after 24 hrs; assay type: ADME, organism-based; details: in vivo
# Brain [14] = assay: Biodistribution in brain of NMRI mouse at 185 KBq, iv after 24 hrs; assay type: ADME, organism-based; details: in vivo
# [15] = Partition coefficient, log P of the compound; assay type: physicochemical; details: octanol/water
# Summary of the method: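 Octanol/buffer partitioning against 0.025 M phosphate buffer, pH 7.4; log P reported as mean ± deviation of n = 6 determinations.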
# [16] = Biodistribution in intestine + faeces of NMRI mouse at 185 KBq, iv after 4 hrs; assay type: ADME, organism-based; details: in vivo
# Brain [17] = assay: Biodistribution in brain of NMRI mouse at 185 KBq, iv after 4 hrs; assay type: ADME, organism-based; details: in vivo
# [18] = Biodistribution in carcass of NMRI mouse at 185 KBq, iv after 30 mins; assay type: ADME, organism-based; details: in vivo, 0.5 h
# Brain [19] = assay: Biodistribution in brain of NMRI mouse at 185 KBq, iv after 30 mins; assay type: ADME, organism-based; details: in vivo, 0.5 h
# Urinary bladder [20] = assay: Biodistribution in bladder of NMRI mouse at 185 KBq, iv after 24 hrs; assay type: ADME, organism-based; details: in vivo
# Liver [21] = assay: Biodistribution in liver of NMRI muse at 185 KBq, iv after 4 hrs; assay type: ADME, organism-based; details: mouse, in vivo
# Urinary bladder [22] = assay: Biodistribution in bladder of NMRI mouse at 185 KBq, iv after 30 mins; assay type: ADME, organism-based; details: in vivo, 0.5 h
# Blood [23] = assay: Biodistribution in blood of NMRI mouse at 185 KBq, iv after 4 hrs; assay type: ADME, organism-based; details: in vivo
# Liver [24] = assay: Biodistribution in liver of NMRI mouse at 185 KBq, iv after 30 mins; assay type: ADME, organism-based; details: in vivo, 0.5 h
smiles,measurement,setting,value
Cc1cc(O)c2c(=O)c3c(O)cc(O)c4c5c(O)c([123I])c(O)c6c(=O)c7c(O)cc(C(=O)O)c8c1c2c(c34)c(c78)c65,Drug uptake,Kidney [1],2.9 %ID and 4.4 % ID/g
same,Drug uptake,[2],69.4 %ID
same,Drug uptake,Kidney [3],2.6 %ID and 4.8 % ID/g
same,Drug uptake,[4],13.2 %ID
same,Drug uptake,[5],10.3 %ID
same,Drug uptake,Kidney [6],1 %ID and 1.9 % ID/g
same,Drug uptake,[7],1.3 %ID and 3.9 % ID/g
same,Drug uptake,Urinary bladder [8],7.1 %ID
same,Drug uptake,[9],2.8 %ID
same,Drug uptake,Lung,0.1 %ID and 0.2 % ID/g
same,Drug uptake,[10],0.2 %ID and 0.5 % ID/g
same,Drug uptake,Blood [11],0.1 %ID
same,Drug uptake,Blood [12],3.3 %ID and 1.3 % ID/g
same,Drug uptake,Liver [13],4.7 %ID and 2.7 % ID/g
same,Drug uptake,Brain [14],0 %ID
same,logP,[15],1.47
same,Drug uptake,[16],50.5 %ID
same,Drug uptake,Brain [17],0 %ID
same,Drug uptake,[18],13.2 %ID
same,Drug uptake,Brain [19],0 %ID
same,Drug uptake,Urinary bladder [20],21.1 %ID
same,Drug uptake,Liver [21],22.4 %ID and 13.2 % ID/g
same,Drug uptake,Urinary bladder [22],0.3 %ID
same,Drug uptake,Blood [23],1.6 %ID and 0.6 % ID/g
same,Drug uptake,Liver [24],64.4 %ID and 33.7 % ID/g
Cc1cc(O)c2c(=O)c3c(O)cc(O)c4c5c(O)c([123I])c(O)c6c(=O)c7c(O)cc(C)c8c1c2c(c34)c(c78)c65,Drug uptake,Blood [23],28.2 % ID/g
